MC4R antag cAMP – antagonists of human melanocortin 4 receptor (MC4R); P32245; MC4R-expressing cells, MTII-stimulated cAMP, LANCE TR-FRET; inhibition, % at 6.5 µM; actives 0.48% (n = 360,000);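 active = inhibition above its plate's cutoff, the mean of tested wells on that plate plus 3 SD, cut at about 29% in these data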;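 note: 0% = Melanotan II alone and 100% = Melanotan II plus saturating MCL0020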
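Test system: U2OS cells stably expressing human melanocortin 4 receptor (MC4R); also added: Melanotan II challenge; compound: 6.5 µM single dose; timing: 30-min compound preincubation, 1-h Melanotan II challenge, 1-h detection, room temperature; signal: Eu-cAMP/anti-cAMP TR-FRET, emission 671 nm; repeats: one well per compound, no replicates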
TMEM16A act – activates or potentiates the mouse TMEM16A chloride channel; actives 0.3% (n = 340,000); B-score at 10 µM; AID 623877; Q8BHY3; HEK293 TMEM16A/YFP-H148Q/I152L, iodide quench fluorescence; hits give low values;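 active = fluorescence-ratio B-score plate-corrected deviation score at least 3 library SD below zero, with starting fluorescence score within 5 deviations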;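 note: channel opened by trigger with iodide after compound preincubation; score built on the fluorescence ratio of max minus min over baseline; more negative score means more quench and so TMEM16A activation or potentiation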
m5-HT2A agonist – mouse HTR2A agonism via beta-arrestin recruitment. CHO-K1 mHTR2A beta-arrestin complementation, luminescence; percent of 30 µM serotonin response. activation, % at 7.6 µM. actives 0.66% (n = 360,000). AID 624169;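 active = activation above a run cutoff, the mean activation of all tested compounds plus 3 SD, cut at about 14% in these data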;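 note: 0% = plate median of compound wells and 100% = 30 µM serotonin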
MC4R barr agon – agonists of human melanocortin 4 receptor (MC4R) beta-arrestin | P32245 | U2OS MC4R beta-arrestin complementation, luminescence; percent of melanotan II response, DMSO zero | activation, % at 8.9 µM | actives 0.98% (n = 360,000) | AID 540308;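 active = activation above a per-plate cutoff, the mean activation of sample wells on that plate plus 3 SD, cut at about 8% in these data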
beta cell repl – MIN6 beta-cell proliferation induction; MIN6 cells proliferation, ATPlite luminescence, 48 h; cells starved in 0.2% serum; 100% = growth in 10% serum; proliferation, % at 10 µM; actives 0.29% (n = 330,000); AID 2380;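 active = compounds whose signal lies at least 3.5 SD above the mean of all wells on their plate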;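 note: 0% = DMSO-treated cells in low-serum medium and 100% = 10% serum control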
ANO1 block – inhibitors of mouse TMEM16A calcium-activated chloride channel; AID 588511; HEK293 TMEM16A/YFP iodide influx fluorescence, ionomycin; actives 1.2% (n = 310,000); Q8BHY3; normalized B-score (activity score, 25-100; higher = stronger inhibition) at 10 µM;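 active = ratio plate-corrected score three or more library SD toward inhibition, starting fluorescence score within five deviations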;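 note: score derived from kinetic fluorescence span divided by baseline fluorescence per well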
MOR ag counter – OPRM1 agonism in mouse HTR2A counterscreen | AID 624380 | U2OS OPRM1 beta-arrestin PathHunter, luminescence; DMSO 0%, DAMGO 9.3 µM 100% | activation, % at 9.3 µM | shares compounds with m5-HT2A agonist | actives 5.3% (n = 2,300);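 active = mean activation above the mean of DMSO-only wells plus 3 SD, cut at about 0.5% in these data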
Target sequence (P35372 whole entry, looked up): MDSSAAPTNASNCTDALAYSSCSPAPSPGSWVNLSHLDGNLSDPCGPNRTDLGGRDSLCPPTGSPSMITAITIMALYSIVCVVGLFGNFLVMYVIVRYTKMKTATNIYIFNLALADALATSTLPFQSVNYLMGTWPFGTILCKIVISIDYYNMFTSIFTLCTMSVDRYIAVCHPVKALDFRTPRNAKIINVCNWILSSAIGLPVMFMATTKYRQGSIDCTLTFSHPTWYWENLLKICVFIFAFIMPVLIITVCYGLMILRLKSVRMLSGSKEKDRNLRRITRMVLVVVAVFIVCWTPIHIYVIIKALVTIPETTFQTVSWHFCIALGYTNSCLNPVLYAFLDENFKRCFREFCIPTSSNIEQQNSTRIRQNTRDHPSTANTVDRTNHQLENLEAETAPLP
m5-HT2A ag conf – mouse HTR2A agonism confirmed; shares compounds with m5-HT2A agonist; AID 624381; CHO-K1 PathHunter beta-arrestin recruitment, luminescence; DMSO 0%, 30 µM serotonin 100%; actives 19% (n = 2,300); activation, % at 7.6 µM;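 active = mean activation across triplicates above the hit threshold derived in the original primary screen, cut at about 15% in these data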
The depositor's hits bear a star; i = inactive; / = no result given. Hits are enriched below; roughly 3.4% of the tested compounds scored in any of these assays.

SMILES	MC4R antag cAMP	TMEM16A act	m5-HT2A agonist	MC4R barr agon	beta cell repl	ANO1 block	MOR ag counter	m5-HT2A ag conf
O=C(Cn1nc(CNc2ccc(Cl)cc2)[n+]2c1CCCCC2)c1ccccc1	13	i	-5	-1	0	i	/	/
CCOC(=O)Cn1c(=O)n(Cc2ccc(C)cc2)c(=O)c2cccnc21	-4	i	50*	-2	1	i	-1	-3
Cc1ccc(NC(=O)COC(=O)CN2C(=O)NC(C)(C)C2=O)cc1S(=O)(=O)N1CCOCC1	8	i	24*	-1	-3	i	0	-4
O=C1N(CN2CCN(c3cccc(Cl)c3)CC2)c2ccccc2C12OCCCO2	14	i	18*	0	-1	i	-1	8
Cc1cc(C(=O)Nc2nc(-c3ccccn3)cs2)ccc1[N+](=O)[O-]	18	i	-4	-2	-6	i	/	/
O=C(CCNC(=O)C1CCN(S(=O)(=O)c2ccc(F)cc2)CC1)NCc1cccc(Cl)c1	5	i	6	-1	-4	i	/	/
Cc1ccccc1C(=O)c1cccn1CC(=O)NCc1ccccc1Cl	3	i	26*	7	0	i	0	5
O=C(Nc1cccc(C(F)(F)F)c1)C1Cc2c(-c3ccccc3Oc3ccccc3)ccnc2O1 (centres undefined)	5	/	-1	1	/	/	/	/
O=P(Nc1ccccc1)(Nc1ccccc1)c1ccccc1	2	i	15*	-1	/	/	-1	-3
COCC1CCN(C(=O)C2CCC(=O)N(C3CCCC3)C2)CC1 (centres undefined)	2	i	15*	0	1	i	0	1
COc1ccc(-n2c(C)cc(=O)[nH]c2=O)cc1	-4	i	18*	-2	-2	i	0	8
COC(CN(C)C(=O)c1cn(C)c2ccc(S(=O)(=O)N(C)C3CCCCC3)cc2c1=O)OC	10	i	10	-2	-4	i	/	/
COc1ccccc1OCc1ccc(C(=O)N/N=C/c2ccco2)cc1	-6	i	0	-1	-1	i	/	/
C[C@H](CO)N1C[C@H](C)[C@@H](CN(C)C(=O)Nc2ccc3c(c2)OCO3)Oc2ccc(NS(=O)(=O)c3ccccc3)cc2C1=O	-4	i	15*	0	-3	/	-1	-3
CCCOc1ccc(-c2c(=O)n(O)c3ccccc3[n+]2[O-])cc1	-8	i	-4	-2	-6	i	/	/
COc1ccc(C(=O)Nc2ccc(SC(F)F)cc2)cc1	3	i	-2	3	-1	i	/	/
OC(c1ccccc1)c1ncc(-c2ccccc2F)[nH]1 (centres undefined)	14	/	0	-2	/	/	/	/
CCO[C@H]1OC(C(=O)O)=C[C@@H](c2ccccc2)[C@@H]1CCCO	5	i	15*	-2	-5	i	0	-1
CCc1nc2c3cnn(-c4cc(Cl)ccc4C)c3ncn2n1	3	i	16*	3	-3	i	-1	-3
CC[N+](C)(CC)CC(O)COCC1COc2ccccc2O1 (centres undefined)	-3	i	16*	-1	0	i	-1	-2
Cc1cccc(C(=O)OCC(=O)NCc2cccs2)c1	5	i	7	-2	-2	i	/	/
Cc1ccc([C@H]2N[C@]3(CCCN(Cc4ccc(Cl)cc4)C3=O)[C@H]3C(=O)N(Cc4ccccc4)C(=O)[C@@H]23)cc1	7	/	-3	1	/	/	/	/
Cc1nc2ccccc2n1S(=O)(=O)c1cc(C(=O)O)ccc1Cl	-1	i	1	-1	-3	i	/	/
